In the library only some 2.7% were active in any assay of this set; here they are far more common.
MDM2 E3 inh – inhibitors of human Mdm2 E3 ubiquitin ligase; Q00987; cell-based MDM2 ubiquitination luciferase reporter, 2 h; 0 = plate control, 100 = twice control, blank-subtracted; signal enhancement, % at 5 µM; 210,000 compounds, 0.11% hits;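 active means signal enhancement of 30% or more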;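 further: luminescence tracks abundance of the self-degrading MDM2-luciferase fusion protein; higher signal means inhibition of MDM2 E3 ligase activity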
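Timing – 2 h compound exposure at 37 °C · Assay system – mammalian cells stably expressing self-ubiquitinating, self-degrading MDM2 E3–luciferase fusion · Amount – 2000 cells seeded into each well · Measure – % luminescence enhancement versus blank-corrected plate control mean · Measured by – SteadyLite luminescence, 15 min reagent step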
14-3-3 Bad PPI – disrupts binding of bovine 14-3-3 zeta to phospho-Bad peptide; AID 781; TR-FRET 14-3-3zeta/Dy647-pBad peptide displacement, 1 h; inhibition, % at 21.7 µM; 220,000 compounds, 0.71% hits;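 active means inhibition above about 70%, limit read from the data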
Wee1 stabilizer – inhibitors of human Wee1 degradation; P30291; HeLa Luc-Wee1K328M stability, luciferase luminescence; 100% = proteasome inhibitor MG132 effect; reporter increase, % at 5 µM; 220,000 compounds, 1.2% hits; AID 1321;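 active means activation above the mean of all tested compounds plus 3 SD, set per screening run, cut at about 8.8% in these data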;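 further: cells exposed to compound for 20 h before luminescence read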
Target sequence (P30291 whole entry K328M): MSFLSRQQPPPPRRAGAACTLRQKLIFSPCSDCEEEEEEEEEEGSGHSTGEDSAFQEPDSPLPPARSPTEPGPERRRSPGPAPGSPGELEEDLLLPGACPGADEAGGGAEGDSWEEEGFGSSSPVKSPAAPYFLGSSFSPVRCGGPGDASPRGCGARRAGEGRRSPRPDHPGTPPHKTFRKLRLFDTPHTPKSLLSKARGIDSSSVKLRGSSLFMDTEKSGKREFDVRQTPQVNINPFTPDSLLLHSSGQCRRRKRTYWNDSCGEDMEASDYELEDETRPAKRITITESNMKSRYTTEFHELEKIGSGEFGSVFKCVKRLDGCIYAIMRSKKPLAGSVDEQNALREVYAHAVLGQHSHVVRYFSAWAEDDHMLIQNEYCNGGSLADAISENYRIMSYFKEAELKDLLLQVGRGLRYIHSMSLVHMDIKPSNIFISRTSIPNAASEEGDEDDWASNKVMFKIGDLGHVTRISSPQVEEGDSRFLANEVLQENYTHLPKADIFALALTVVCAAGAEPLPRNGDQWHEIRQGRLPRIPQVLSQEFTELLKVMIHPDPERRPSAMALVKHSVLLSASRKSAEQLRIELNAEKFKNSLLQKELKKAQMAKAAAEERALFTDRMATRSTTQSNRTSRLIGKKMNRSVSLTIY
Hck Nef HTS – human Hck-Nef kinase inhibition. P08631. Recombinant Hck-YEEI plus Nef, Z-Lyte FRET kinase assay. inhibition, % at 20 µM. 220,000 compounds, 0.68% hits. AID 463187;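 active means Hck-Nef kinase inhibition above about 50%, limit read from the data; inactive means inhibition below that limit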
Tb hexokinase – T. brucei hexokinase 1 inhibition | recombinant TbHK1, G6PDH-coupled NADH A340 | inhibition, % at 10 µM | 220,000 compounds, 0.11% hits | AID 1430;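 active means inhibition of 50% or more in the single-dose primary screen; inactive means inhibition below 50%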
Hits are given with their value; [ ] = dose if it differs, or a comment.

COc1cc(C2CC(=O)N(CC(=O)NCC3CCCO3)c3ccccc3S2)cc(OC)c1OC (stereo not given) was read as MDM2 E3 inh inactive, 14-3-3 Bad PPI inactive, Wee1 stabilizer inactive, Hck Nef HTS inactive and Tb hexokinase inactive.
For CCn1c(CNC(=O)Cc2ccc(OC)cc2)nnc1SCC(=O)Nc1nccs1 the results were MDM2 E3 inh inactive, 14-3-3 Bad PPI inactive, Wee1 stabilizer 11, Hck Nef HTS inactive and Tb hexokinase inactive.
`O=C(Nc1ccc([N+](=O)[O-])cn1)c1ccc(Br)o1` gave MDM2 E3 inh inactive, 14-3-3 Bad PPI inactive, Wee1 stabilizer 10, Hck Nef HTS inactive and Tb hexokinase inactive.
For COCCN(C(=O)C1CCC1)c1nnc(-c2cccnc2)s1 the results were MDM2 E3 inh inactive, 14-3-3 Bad PPI inactive, Wee1 stabilizer inactive, Hck Nef HTS inactive and Tb hexokinase inactive.
Cc1cccc(OCC(=O)NC(=S)Nc2ccc(S(=O)(=O)NC3CCCCC3)cc2)c1 was read as MDM2 E3 inh inactive, 14-3-3 Bad PPI inactive, Wee1 stabilizer inactive, Hck Nef HTS inactive and Tb hexokinase inactive.
`CC(=O)Nc1ccccc1NC(=O)C/C(C)=N/NC(=O)c1ccncc1` gave MDM2 E3 inh inactive, 14-3-3 Bad PPI inactive, Wee1 stabilizer 9.3, Hck Nef HTS inactive and Tb hexokinase inactive.
Screening CCn1c2ccccc2c2cc(NC(=O)c3ccco3)ccc21 returned MDM2 E3 inh inactive, 14-3-3 Bad PPI 91, Wee1 stabilizer inactive, Hck Nef HTS inactive and Tb hexokinase inactive.
`COc1ccc(/C=C2\C(=O)NC(=S)N2C(=O)c2ccc(F)cc2)cc1` gave MDM2 E3 inh inactive, 14-3-3 Bad PPI 88.7[fluorescence artefact?], Wee1 stabilizer inactive, Hck Nef HTS inactive and Tb hexokinase inactive.
For Cc1cc(NCc2ccccn2)ccc1Br the results were MDM2 E3 inh inactive, 14-3-3 Bad PPI 79, Wee1 stabilizer inactive, Hck Nef HTS inactive and Tb hexokinase inactive.
`Clc1ccc(OCc2nnc3n2CCCCC3)c(Cl)c1` gave MDM2 E3 inh inactive, 14-3-3 Bad PPI inactive, Wee1 stabilizer inactive, Hck Nef HTS inactive and Tb hexokinase inactive.
Cc1cc(C(=O)NNC2CC(=O)N(c3ccc4ccccc4c3)C2=O)c(C)o1 (stereo not given) was read as MDM2 E3 inh inactive, 14-3-3 Bad PPI inactive, Wee1 stabilizer inactive, Hck Nef HTS inactive and Tb hexokinase inactive.
For Cc1ccc(NC(=O)COC(=O)Cc2csc(-c3ccc(Cl)cc3)n2)cc1C the results were MDM2 E3 inh inactive, 14-3-3 Bad PPI inactive, Wee1 stabilizer 14.5, Hck Nef HTS inactive and Tb hexokinase inactive.
Cc1ccc(Nc2nc(-c3ccc(S(=O)(=O)N4CCCC4)cc3)cs2)cc1C was read as MDM2 E3 inh inactive, 14-3-3 Bad PPI 85.6, Wee1 stabilizer inactive, Hck Nef HTS inactive and Tb hexokinase inactive.
For COc1ccc(CSC2=CS(=O)(=O)c3ccccc3N2)cc1 the results were MDM2 E3 inh inactive, 14-3-3 Bad PPI inactive, Wee1 stabilizer 9.7, Hck Nef HTS inactive and Tb hexokinase inactive.
CCOC(=O)c1cc(CNC(=O)c2c(C)oc3c2CCCC3)c(C)o1 was read as MDM2 E3 inh inactive, 14-3-3 Bad PPI inactive, Wee1 stabilizer inactive, Hck Nef HTS inactive and Tb hexokinase inactive.
O=C(C1CCCN(Cc2ccccc2)C1)N1CCc2ccccc2C1 (stereo not given) was read as MDM2 E3 inh inactive, 14-3-3 Bad PPI 78, Wee1 stabilizer inactive, Hck Nef HTS inactive and Tb hexokinase inactive.
For CCN(CC)S(=O)(=O)c1cc(C(=O)Nc2ccncc2)ccc1Cl the results were MDM2 E3 inh inactive, 14-3-3 Bad PPI inactive, Wee1 stabilizer inactive, Hck Nef HTS inactive and Tb hexokinase inactive.
CC(C)=NOc1nc(N2CCOCC2)nc(N2CCOCC2)n1 was read as MDM2 E3 inh inactive, 14-3-3 Bad PPI inactive, Wee1 stabilizer inactive, Hck Nef HTS inactive and Tb hexokinase inactive.
CC(O)CCC(=O)NCCNC(=O)CCC(C)O (stereo not given) was read as MDM2 E3 inh inactive, 14-3-3 Bad PPI inactive, Wee1 stabilizer inactive, Hck Nef HTS inactive and Tb hexokinase inactive.
Screening COc1ccc(-c2nc3ccccc3s2)cc1 returned MDM2 E3 inh inactive, 14-3-3 Bad PPI inactive, Wee1 stabilizer inactive, Hck Nef HTS inactive and Tb hexokinase inactive.
For CC(C)n1cc(CN2CCCC(CO)(Cc3cccc(Cl)c3)C2)cn1 (stereo not given) the results were MDM2 E3 inh inactive, 14-3-3 Bad PPI inactive, Wee1 stabilizer 10, Hck Nef HTS inactive and Tb hexokinase inactive.
For CCOc1ccc(-n2nc3c(=O)n(CCN4CCCCC4)nc(C)c3c2C)cc1 the results were MDM2 E3 inh inactive, 14-3-3 Bad PPI inactive, Wee1 stabilizer inactive, Hck Nef HTS inactive and Tb hexokinase inactive.
